This note sets out measurements from ChEMBL document CHEMBL1129751, “2-Iminopiperidine and other 2-iminoazaheterocycles as potent inhibitors of human nitric oxide synthase isoforms” (J Med Chem, 1996).

Assay [1] addresses Nitric oxide synthase, inducible (Homo sapiens, UniProt P35228). Nature of the assay: Inhibitory activity against human inducible nitric oxide synthase. The gist of the method:
(§1)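 Recombinant human enzymes expressed in Sf9 cells by baculovirus and partially purified on DEAE-Sepharose from soluble extracts. Assay in 50 mM Tris pH 7.6 with BSA, DTT, CaCl2, FAD, tetrahydrobiopterin, NADPH, 30 µM final L-arginine with L-[2,3-3H]arginine. Endothelial form also given 40 nM calmodulin. 15 min at 37 °C, stopped with EGTA buffer. [3H]citrulline isolated on cation exchange and counted. IC50 from eight concentrations, at least duplicate.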

The target of assay [2] is Nitric oxide synthase 1 (Homo sapiens, UniProt P29475). Nature of the assay: Inhibitory activity against human Neuronal nitric oxide synthase.
Chain of Nitric oxide synthase 1 (P29475 whole entry, canonical isoform): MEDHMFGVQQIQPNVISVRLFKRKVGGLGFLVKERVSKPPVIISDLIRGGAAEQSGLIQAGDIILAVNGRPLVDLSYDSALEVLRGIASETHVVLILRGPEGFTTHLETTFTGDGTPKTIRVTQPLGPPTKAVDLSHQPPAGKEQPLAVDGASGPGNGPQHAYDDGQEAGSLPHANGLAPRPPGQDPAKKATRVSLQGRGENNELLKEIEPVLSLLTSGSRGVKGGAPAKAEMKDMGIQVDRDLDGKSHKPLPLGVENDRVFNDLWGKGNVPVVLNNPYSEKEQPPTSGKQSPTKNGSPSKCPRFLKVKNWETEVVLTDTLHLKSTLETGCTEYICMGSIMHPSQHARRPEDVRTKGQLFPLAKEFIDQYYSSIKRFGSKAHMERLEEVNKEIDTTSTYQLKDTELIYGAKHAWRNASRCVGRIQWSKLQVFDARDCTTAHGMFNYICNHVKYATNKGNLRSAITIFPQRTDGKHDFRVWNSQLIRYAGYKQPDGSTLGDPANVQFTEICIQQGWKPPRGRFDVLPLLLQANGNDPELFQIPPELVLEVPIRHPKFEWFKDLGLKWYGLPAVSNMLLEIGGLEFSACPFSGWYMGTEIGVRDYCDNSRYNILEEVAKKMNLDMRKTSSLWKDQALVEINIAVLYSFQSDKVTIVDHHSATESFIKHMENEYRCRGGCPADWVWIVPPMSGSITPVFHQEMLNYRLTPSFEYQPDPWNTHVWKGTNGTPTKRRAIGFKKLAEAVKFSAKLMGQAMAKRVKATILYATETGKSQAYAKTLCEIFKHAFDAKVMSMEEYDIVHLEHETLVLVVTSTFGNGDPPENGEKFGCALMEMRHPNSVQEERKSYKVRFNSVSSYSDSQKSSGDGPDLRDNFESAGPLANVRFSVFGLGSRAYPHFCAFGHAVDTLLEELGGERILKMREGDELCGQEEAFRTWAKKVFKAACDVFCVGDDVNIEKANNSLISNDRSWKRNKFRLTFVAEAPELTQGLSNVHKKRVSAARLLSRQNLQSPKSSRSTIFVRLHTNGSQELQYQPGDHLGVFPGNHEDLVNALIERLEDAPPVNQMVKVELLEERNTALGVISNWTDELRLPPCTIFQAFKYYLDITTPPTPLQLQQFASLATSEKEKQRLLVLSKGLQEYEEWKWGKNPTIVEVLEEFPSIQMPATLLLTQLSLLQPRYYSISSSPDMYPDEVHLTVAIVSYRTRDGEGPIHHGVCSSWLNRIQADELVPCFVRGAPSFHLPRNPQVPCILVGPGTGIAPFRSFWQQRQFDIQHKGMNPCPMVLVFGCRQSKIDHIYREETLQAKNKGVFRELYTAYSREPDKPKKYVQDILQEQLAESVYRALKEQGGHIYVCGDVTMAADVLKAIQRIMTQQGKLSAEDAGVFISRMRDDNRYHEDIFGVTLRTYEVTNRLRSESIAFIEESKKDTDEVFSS
The nature of assay [3]: Selectivity is defined as the ratio of the IC50(hncNOS) to IC50(hiNOS). The gist of the method: (§2)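 Ratio of IC50 for the endothelial or neuronal isoform to IC50 for the inducible isoform. All three recombinant human enzymes were assayed by [3H]arginine-to-[3H]citrulline conversion at 30 µM final L-arginine, 37 °C for 15 min. Both constitutive isoforms had 40 nM calmodulin. Each compound tested at eight concentrations.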

The target of assay [4] is T1, Nitric oxide synthase 3 (Homo sapiens, UniProt P29474).
T1 sequence (P29474 whole entry): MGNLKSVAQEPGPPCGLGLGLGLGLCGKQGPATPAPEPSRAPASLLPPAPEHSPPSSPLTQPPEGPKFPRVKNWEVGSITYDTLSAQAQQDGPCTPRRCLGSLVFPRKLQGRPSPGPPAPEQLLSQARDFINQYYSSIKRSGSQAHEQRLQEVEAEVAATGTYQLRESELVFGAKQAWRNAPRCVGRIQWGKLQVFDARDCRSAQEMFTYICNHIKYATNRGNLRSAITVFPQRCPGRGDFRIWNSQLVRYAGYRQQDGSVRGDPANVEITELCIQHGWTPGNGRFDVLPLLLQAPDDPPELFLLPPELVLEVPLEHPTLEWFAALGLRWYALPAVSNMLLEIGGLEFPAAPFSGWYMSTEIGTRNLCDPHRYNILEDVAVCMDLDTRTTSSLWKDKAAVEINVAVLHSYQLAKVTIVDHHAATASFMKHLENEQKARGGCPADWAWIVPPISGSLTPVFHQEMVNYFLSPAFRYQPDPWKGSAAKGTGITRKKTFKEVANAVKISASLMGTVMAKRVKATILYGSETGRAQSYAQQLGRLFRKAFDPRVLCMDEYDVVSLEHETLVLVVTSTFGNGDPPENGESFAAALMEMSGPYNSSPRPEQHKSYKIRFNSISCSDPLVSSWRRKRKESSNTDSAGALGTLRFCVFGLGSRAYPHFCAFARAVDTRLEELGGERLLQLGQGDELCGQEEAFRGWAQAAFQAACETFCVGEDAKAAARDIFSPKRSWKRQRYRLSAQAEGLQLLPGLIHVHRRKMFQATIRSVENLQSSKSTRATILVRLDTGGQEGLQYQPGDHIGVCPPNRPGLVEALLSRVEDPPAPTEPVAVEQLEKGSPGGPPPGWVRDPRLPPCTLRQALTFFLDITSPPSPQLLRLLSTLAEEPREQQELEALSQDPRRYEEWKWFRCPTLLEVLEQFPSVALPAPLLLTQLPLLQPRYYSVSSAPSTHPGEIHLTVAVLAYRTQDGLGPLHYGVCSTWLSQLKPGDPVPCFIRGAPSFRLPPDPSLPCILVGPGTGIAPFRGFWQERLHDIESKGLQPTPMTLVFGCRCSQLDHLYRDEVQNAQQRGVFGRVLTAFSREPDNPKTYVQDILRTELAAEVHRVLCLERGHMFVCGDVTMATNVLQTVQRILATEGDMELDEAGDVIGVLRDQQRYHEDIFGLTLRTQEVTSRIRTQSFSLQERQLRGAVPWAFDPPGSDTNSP
As to the kind of experiment: Inhibitory activity against human Endothelial nitric oxide synthase. The gist of the method: as §1

Assay [5] in a line: Selectivity is defined as the ratio of the IC50(hecNOS) to IC50(hiNOS). The procedure, abridged:
as §2

Chain of Nitric oxide synthase, inducible (P35228 whole entry): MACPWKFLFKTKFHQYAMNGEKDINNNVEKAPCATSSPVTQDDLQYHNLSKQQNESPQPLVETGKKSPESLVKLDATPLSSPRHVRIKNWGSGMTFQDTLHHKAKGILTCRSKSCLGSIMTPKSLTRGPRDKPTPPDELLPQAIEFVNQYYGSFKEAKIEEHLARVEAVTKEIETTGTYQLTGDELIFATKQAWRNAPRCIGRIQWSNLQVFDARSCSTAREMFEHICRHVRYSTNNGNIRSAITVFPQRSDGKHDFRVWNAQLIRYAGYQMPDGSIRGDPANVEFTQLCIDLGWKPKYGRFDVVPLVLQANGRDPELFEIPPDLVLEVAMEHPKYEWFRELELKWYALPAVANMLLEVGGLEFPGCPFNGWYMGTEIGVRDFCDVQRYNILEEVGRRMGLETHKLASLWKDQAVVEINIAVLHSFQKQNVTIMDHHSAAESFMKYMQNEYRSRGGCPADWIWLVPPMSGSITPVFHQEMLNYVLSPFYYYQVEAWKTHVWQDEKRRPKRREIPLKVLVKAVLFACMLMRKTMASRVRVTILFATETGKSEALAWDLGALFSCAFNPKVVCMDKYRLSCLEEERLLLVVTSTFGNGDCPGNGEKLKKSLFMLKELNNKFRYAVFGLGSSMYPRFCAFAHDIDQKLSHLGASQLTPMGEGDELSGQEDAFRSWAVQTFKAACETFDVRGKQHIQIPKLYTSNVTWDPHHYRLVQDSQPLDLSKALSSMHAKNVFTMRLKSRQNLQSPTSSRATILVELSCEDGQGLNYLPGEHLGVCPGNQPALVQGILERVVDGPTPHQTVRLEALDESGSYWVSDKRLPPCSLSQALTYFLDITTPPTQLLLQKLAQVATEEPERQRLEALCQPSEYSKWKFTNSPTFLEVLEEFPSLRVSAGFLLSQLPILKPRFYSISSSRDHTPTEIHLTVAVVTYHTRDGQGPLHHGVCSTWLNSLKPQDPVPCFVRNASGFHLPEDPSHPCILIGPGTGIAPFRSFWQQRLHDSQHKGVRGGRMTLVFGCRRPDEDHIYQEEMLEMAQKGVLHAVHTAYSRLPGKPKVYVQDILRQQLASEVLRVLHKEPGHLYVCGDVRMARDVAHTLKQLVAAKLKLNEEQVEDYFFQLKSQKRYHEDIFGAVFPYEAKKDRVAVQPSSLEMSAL

Turning to `NC1=NCCCS1`, the IC50 in assay [1] is 2.9 µM; in assay [2], 3.2 µM; in assay [4], 7.1 µM. For the same molecule, the Selectivity in assay [3] came out at 1.1; in assay [5] it was 2.4.

As to `NC1=NCCCO1`, the figures for the IC50 in assay [1], in assay [2] and in assay [4] were 1.8 µM, 3.7 µM and 8.2 µM, respectively. For the same molecule, the results for the Selectivity in assay [3] and in assay [5] were 2.1 and 4.6, respectively.

For `N/C1=N/CCCCCCC1`, the Selectivity in assay [3] amounted to 0.7; in assay [5] it was 9.2.

Regarding `NC1=NCCC1`, the IC50 was determined as 26 µM in assay [1], 20 µM in assay [2] and 93 µM in assay [4]. In addition, the Selectivity in assay [3] worked out at 0.8; in assay [5], 3.6.

Regarding `NC1=NCCCN1`, the results for the concentration for half-maximal inhibition (IC50) in assay [1], in assay [2] and in assay [4] were 25 µM, 17 µM and 87 µM, respectively. Also, the Selectivity in assay [3] turned out to be 0.7; in assay [5], 3.5.

As to `NC1=NCCCCC1`, the figures for the IC50 in assay [1], in assay [2] and in assay [4] were 2 µM, 3.5 µM and 16 µM, respectively. The Selectivity amounted to 1.8 in assay [3] and 8 in assay [5].

For the molecule `N=C1CCCCCCCN1`, the IC50 was 9.8 µM in assay [1], 6.8 µM in assay [2] and 90 µM in assay [4].

In the case of `N=C1CCCCN1`, the IC50 came to 1 µM in assay [1] and 4.7 µM in assay [4].

For the molecule `NC1=NCCCCCC1`, the IC50 in assay [1] worked out at 10 µM; in assay [2], 10 µM; in assay [4], 59 µM.

In the case of `N/C1=N/CCCCCC1`, the Selectivity in assay [3] was found to be 1; in assay [5] it was 5.9.

On to `CC(=N)NCCCC[C@H](N)C(=O)O` [L-NIL], for which the IC50 in assay [1] is 4.6 µM; in assay [2], 61 µM; in assay [4] it was 138 µM. The Selectivity in assay [3] came out at 13; in assay [5], 30.

As usually defined, the IC50 is the midpoint of a concentration-inhibition curve. Read a low IC50 as higher potency.
